Results as given in ChEMBL document CHEMBL5252546, “Salutaxel, a Conjugate of Docetaxel and a Muramyl Dipeptide (MDP) Analogue, Acts as Multifunctional Prodrug That Inhibits Tumor Growth and Metastasis” (J Med Chem, 2018).
Each block holds one compound with its values, some of them ahead of it. Active and inactive are the calls of the source. No cut-off for these calls is given here.

Assays:
[1] = Cmax in mouse tumor implanted with mouse 4T1 cells at 5.7 mg/kg,iv measured upto 72 hrs; assay type: ADME, organism-based, Neoplasm; parameters: time < 72 hrs, dose 5.7 mg/kg, route iv
[2] = Toxicity in BALB/c mouse xenografted with human MDA-MB-231 cells assessed as side effects at 5.7 mg/kg,iv administrated once per week for 3 weeks; assay type: organism-based; conditions: in vivo, 504 h
Summary of the method: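 Nude BALB/c nu/nu mice received subcutaneous human tumour cells into the right flank. Dosing started at mean tumour volume of 100–120 mm3, iv once weekly for 3 weeks; the taxane arm was an equimolar control. Body weight and overt side effects were monitored. Mean ± SEM, n = 8.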

[3] = test system: 4T1; assay: Antitumor activity against mouse 4T1 cells implanted in BALB/c mouse assessed as decrease in serum IL-6 level at 5.7 mg/kg,iv administrated once per week for 4 weeks by ELISA; assay type: functional, organism-based
[4] = test system: 4T1; assay: Antitumor activity against mouse 4T1 cells implanted in BALB/c mouse assessed as decrease in spleen MMP2 expression level at 5.7 mg/kg,iv administrated once per week for 4 weeks by western blot assay; assay type: functional, organism-based
Summary of the method: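 4T1 cells injected into mammary fat pads of BALB/c mice. Saline vehicle or test article given iv once weekly for 4 weeks. Spleen, lung and tumor lysates immunoblotted for MMP2/MMP9 with β-actin as loading control. Bands averaged over five mice per group, representative of two independent experiments.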

[5] = test system: 4T1; assay: Antitumor activity against mouse 4T1 cells implanted in BALB/c mouse assessed as decrease in lung injury at 5.7 mg/kg,iv administrated once per week for 4 weeks in presence of compound 5b by H and E staining based assay; assay type: functional, organism-based
Summary of the method: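 BALB/c mice bearing orthotopic mammary fat pad 4T1 tumors, dosed iv weekly for 4 weeks with saline vehicle as control. Lung sections stained with hematoxylin and eosin and examined by light microscopy at 40× for metastasis, inflammatory infiltration and alveolar wall thickening.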

[6] = Half life in mouse plasma implanted with mouse 4T1 cells at 10 mg/kg,iv measured upto 72 hrs; assay type: ADME, organism-based
[7] = Cmax in mouse tumor implanted with mouse 4T1 cells at 10 mg/kg,iv measured upto 72 hrs; assay type: ADME, organism-based, Neoplasm; parameters: time < 72 hrs, dose 10 mg/kg, route iv
Summary of the method: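 BALB/c mice carried 4T1 cells implanted in the mammary fat pad and received a single iv dose of 10 mg/kg. Parent drug and released docetaxel were assayed in plasma and tumor tissue up to 72 h. Parameters came from noncompartmental analysis, n = 6, mean ± SD.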

[8] = Drug concentration in plasma of Beagle dog assessed as docetaxel concentration at 1 to 4 mg/kg,iv measured upto 24 hrs; assay type: ADME, organism-based, Canis lupus familiaris; conditions: in vivo, dose 1-4 mg/kg
Summary of the method: (§1)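 Beagle dogs were given a single iv infusion at 1, 2 or 4 mg/kg. Plasma parent drug and released docetaxel were followed over time. Cmax, Tmax, AUC, MRT, t1/2, CL and Vss were reported by sex and for all dogs combined.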

[9] = Volume of distribution at steady state in Beagle dog at 1 mg/kg,iv measured upto 24 hrs; assay type: ADME, organism-based, Canis lupus familiaris; conditions: in vivo, read-out: Vdss
[10] = Clearance in male Beagle dog at 1 mg/kg,iv measured upto 24 hrs; assay type: ADME, organism-based, Canis lupus familiaris; conditions: in vivo; summary of the method: as §1
[11] = Clearance in rat at 2 mg/kg,iv measured upto 24 hrs; assay type: ADME, organism-based; conditions: in vivo
Summary of the method: (§2)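 Rats were given a single iv injection at 2, 4 or 8 mg/kg. Plasma parent drug and released docetaxel were followed over time. Cmax, Tmax, AUC, MRT, t1/2, CL and Vss were reported for males, females and all animals combined.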

[12] = MRT (0 to infinity) in Beagle dog at 4 mg/kg,iv measured upto 24 hrs; assay type: ADME, organism-based, Canis lupus familiaris; conditions: in vivo
[13] = MRT (0 to infinity) in female Beagle dog at 1 mg/kg,iv measured upto 24 hrs; assay type: ADME, organism-based, Canis lupus familiaris; conditions: in vivo
[14] = MRT (0 to infinity) in Beagle dog at 1 mg/kg,iv measured upto 24 hrs; assay type: ADME, organism-based, Canis lupus familiaris; conditions: in vivo
[15] = MRT (0 to infinity) in male rat at 2 mg/kg,iv measured upto 24 hrs; assay type: ADME, organism-based; conditions: in vivo
[16] = AUC (0-infinity) in male rat at 4 mg/kg,iv measured upto 24 hrs; assay type: ADME, organism-based; parameters: time < 24 hrs, dose 4 mg/kg, route iv; conditions: in vivo
Summary of the method: (§3)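 Single iv dose: rats 2, 4 or 8 mg/kg by intravenous injection; Beagle dogs 1, 2 or 4 mg/kg by intravenous infusion. Plasma concentration–time data were analysed by sex and pooled. Reported parameters: Cmax, Tmax, AUC0−t, AUC0−∞, MRT0−∞, t1/2, CL, Vss, given as mean ± SD.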

[17] = AUC (0-t) in Beagle dog at 2 mg/kg,iv measured upto 24 hrs; assay type: ADME, organism-based, Canis lupus familiaris; parameters: time < 24 hrs, dose 2 mg/kg, route iv; conditions: in vivo; summary of the method: as §3
[18] = Tmax in male rat at 2 mg/kg,iv measured upto 24 hrs; assay type: ADME, organism-based; conditions: in vivo
[19] = Tmax in rat at 4 mg/kg,iv measured upto 24 hrs; assay type: ADME, organism-based; conditions: in vivo
[20] = Cmax in male rat at 2 mg/kg,iv measured upto 24 hrs; assay type: ADME, organism-based; parameters: time < 24 hrs, dose 2 mg/kg, route iv; conditions: in vivo; summary of the method: as §2
[21] = Cmax in female rat at 4 mg/kg,iv measured upto 24 hrs; assay type: ADME, organism-based; parameters: time < 24 hrs, dose 4 mg/kg, route iv; conditions: in vivo; summary of the method: as §2
[22] = Cmax in female Beagle dog at 1 mg/kg,iv measured upto 24 hrs; assay type: ADME, organism-based, Canis lupus familiaris; parameters: dose 1 mg/kg, time < 24 hrs, route iv; conditions: in vivo; summary of the method: as §1
[23] = Cmax in Beagle dog at 2 mg/kg,iv measured upto 24 hrs; assay type: ADME, organism-based, Canis lupus familiaris; parameters: dose 2 mg/kg, time < 24 hrs, route iv; conditions: in vivo; summary of the method: as §1
[24] = Cmax in Beagle dog at 4 mg/kg,iv measured upto 24 hrs; assay type: ADME, organism-based, Canis lupus familiaris; parameters: dose 4 mg/kg, time < 24 hrs, route iv; conditions: in vivo; summary of the method: as §1
[25] = Toxicity in BALB/c mouse xenografted with human HCT-116 cells assessed as body weight loss at 10 mg/kg,iv administrated once per week for 3 weeks; assay type: organism-based; conditions: in vivo, 504 h
[26] = Drug metabolism in mouse hepatocytes assessed as MDA-205 metabolite formation at 20 uM incubated for 180 mins; assay type: ADME, cell-based, Hepatocyte; conditions: 3 h
[27] = Drug metabolism in dog hepatocytes assessed as docetaxel metabolite formation at 20 uM incubated for 180 mins; assay type: ADME, cell-based, Canis lupus familiaris, Hepatocyte; conditions: 3 h
[28] = test system: BT-474; assay: Antiproliferative activity against human BT-474 cells assessed inhibition of cell growth incubated for 72 hrs by SRB assay; assay type: functional, cell-based; conditions: BT-474, 72 h
[29] = test system: NCI-H23; assay: Antiproliferative activity against human NCI-H23 cells assessed inhibition of cell growth incubated for 72 hrs by SRB assay; assay type: functional, cell-based; conditions: NCI-H23, 72 h
[30] = test system: SF-295; assay: Antiproliferative activity against human SF-295 cells assessed inhibition of cell growth incubated for 72 hrs by SRB assay; assay type: functional, cell-based; conditions: SF-295, 72 h
[31] = Acute toxicity in Sprague-Dawley rat assessed as lethal dose at iv administration; assay type: organism-based; conditions: in vivo
Summary of the method: (§4)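 Acute toxicity after a single intravenous administration. […] In dogs, an approximate lethal dose range was determined.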

[32] = Acute toxicity in Beagle dog assessed as lethal dose at iv administration; assay type: organism-based, Canis lupus familiaris; conditions: in vivo; summary of the method: as §4
[33] = Chronic toxicity in male Sprague-Dawley rat at 2 to 8 mg/kg,iv administered once per week for 30 days; assay type: organism-based; conditions: in vivo, 720 h, dose 2-8 mg/kg, time 30 day
Summary of the method: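 Long-term toxicity: rats given iv 2, 4 or 8 mg/kg and dogs 3, 6 or 18 mg/kg once weekly over 30 days; toxicokinetics recorded; highest non-severely toxic dose determined by sex.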

[34] = Toxicity in male Sprague-Dawley rat assessed as maximal non-toxic dose at iv administration; assay type: organism-based; conditions: in vivo, read-out: MNTD
[35] = test system: 4T1; assay: Antitumor activity against mouse 4T1 cells implanted in BALB/c mouse assessed as decrease in spleen MDSC cells at 5 mg/kg,iv measured after 28 days (reference value: 38%); assay type: functional; parameters: scale not given: the % may be the effect or the level left; conditions: time 28 day

Cmax [1]: 950 nM
SMILES: CC(=O)O[C@@]12CO[C@@H]1C[C@H](O)[C@@]1(C)C(=O)[C@H](O)C3=C(C)[C@@H](OC(=O)[C@H](O)[C@@H](NC(=O)OC(C)(C)C)c4ccccc4)C[C@@](O)([C@@H](OC(=O)c4ccccc4)[C@H]21)C3(C)C [DOCETAXEL ANHYDROUS]
Activity [2]: Non-Toxic | Activity [3]: Active | Activity [4]: inactive | Activity [5]: Active

SMILES: CC(=O)O[C@@]12CO[C@@H]1C[C@H](O)[C@@]1(C)C(=O)[C@H](O)C3=C(C)[C@@H](OC(=O)[C@H](OC(=O)CCC(=O)NCCCC[C@H](NC(=O)CC[C@@H](NC(=O)[C@H](C)NC(=O)/C=C/c4ccc(F)cc4Cl)C(N)=O)C(=O)O)[C@@H](NC(=O)OC(C)(C)C)c4ccccc4)C[C@@](O)([C@@H](OC(=O)c4ccccc4)[C@H]21)C3(C)C
half-life [6]: 41.4 min | Cmax [7]: 140 nM | Drug uptake [8]: 0.23% | Vd [9]: 0.169 L/kg | clearance [10]: 11.7 mL/min/kg | clearance [11]: 6.66 mL/min/kg | MRT inf [12]: 20.3 min | MRT inf [13]: 18.4 min | MRT inf [14]: 15.2 min | MRT inf [15]: 13.9 min | AUC(0-inf) [16]: 20800 ng·h/mL | AUC(0-t) at 24 h [17]: 5900 ng·h/mL | Tmax [18]: 4.98 min | Tmax [19]: 4.98 min | Cmax [20]: 15800 ng/mL | Cmax [21]: 30500 ng/mL | Cmax [22]: 4020 ng/mL | Cmax [23]: 12700 ng/mL | Cmax [24]: 30100 ng/mL | Activity [25]: Non-Toxic | Drug metabolism [26]: Metabolite_Detected | Drug metabolism [27]: Metabolite_Detected | IC50 [28]: 16.3 nM | IC50 [29]: 16.3 nM | IC50 [30]: 16.3 nM | LD50 [31]: 13.2 mg/kg | LD [32]: 33 mg/kg | Activity [33]: Toxic | NOAEL [34]: 4 mg/kg | Activity [35]: 36.2%
